# Laboratory results taken from ChEMBL document CHEMBL1140321, “Synthesis and biological evaluation of acyclic 3-[(2-hydroxyethoxy)methyl] analogues of antiviral furo- and pyrrolo[2,3-d]pyrimidine nucleosides” (J Med Chem, 2005).
# How the values were obtained:
# HEL [1] = assay: Concentration required to inhibit human cytomegalovirus strain AD169 induced cytopathogenicity in HEL cells by 50%; type: functional, cell-based
# HEL [2] = assay: Concentration required to cause a microscopically visible alteration of cell morphology in HEL cells; type: functional; conditions: Homo sapiens
# HEL [3] = assay: Concentration required to inhibit human cytomegalovirus strain Davis induced cytopathogenicity in HEL cells by 50%; type: functional, cell-based
# HEL [4] = assay: Concentration required to inhibit Varicella-Zoster virus (strain 07/1) induced cytopathogenicity in HEL cells by 50%; type: functional, cell-based; conditions: Homo sapiens
# HEL [5] = assay: Concentration required to inhibit vesicular stomatitis virus induced cytopathogenicity in HEL cells by 50%; type: functional, cell-based; conditions: Homo sapiens
# CCRF-CEM [6] = assay: Concentration required to inhibit human immunodeficiency virus-1 (strain IIIb) induced cytopathogenicity in CEM cells by 50%; type: functional, cell-based
# In short: (§1)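 Human CEM cells (~3 × 10^5 cells/cm³) were infected with 100 CCID50/mL of HIV-1(IIIB) or HIV-2(ROD) and seeded into wells with compound dilutions. After 4 days at 37 °C, HIV-induced giant-cell formation was examined microscopically and EC50 was taken as the concentration giving 50% inhibition.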
# HEL [7] = assay: Concentration required to inhibit Varicella-Zoster virus (strain OKA) induced cytopathogenicity in HEL cells by 50%; type: functional, cell-based; conditions: Homo sapiens
# HEL [8] = assay: Concentration required to inhibit herpes simplex virus type 2 induced cytopathogenicity in HEL cells by 50%; type: functional, cell-based; conditions: Homo sapiens
# CCRF-CEM [9] = assay: Concentration required to inhibit human immunodeficiency virus-2 (strain ROD) induced cytopathogenicity in CEM cells by 50%; type: functional, cell-based; in short: as §1
# HEL [10] = assay: Concentration required to inhibit herpes simplex virus type 1 induced cytopathogenicity in HEL cells by 50%; type: functional, cell-based; conditions: Homo sapiens
# HEL [11] = assay: Concentration required to inhibit cell proliferation in HEL cells by 50%; type: functional; conditions: Homo sapiens
# HEL [12] = assay: Concentration required to inhibit vaccinia virus induced cytopathogenicity in HEL cells by 50%; type: functional, cell-based; conditions: Homo sapiens
# HEL [13] = assay: Concentration required to inhibit HEL cell proliferation by 50%; type: functional; conditions: Homo sapiens
SMILES,EC50 (HEL [1]) [µM],MCC (HEL [2]) [µM],EC50 (HEL [3]) [µM],EC50 (HEL [4]) [µM],EC50 (HEL [5]) [µM],EC50 (CCRF-CEM [6]) [µM],EC50 (HEL [7]) [µM],EC50 (HEL [8]) [µM],EC50 (CCRF-CEM [9]) [µM],EC50 (HEL [10]) [µM],CC50 (HEL [11]) [µM],EC50 (HEL [12]) [µM],CC50 (HEL [13]) [µM]
CCCCCCCCCCCc1cc2cn(COCCO)c(O)nc-2n1,> 16,80,> 16,10,> 40,> 10,16,> 40,> 10,> 40,41,> 40,–
CCCCCCCCc1cc2cn(COCCO)c(=O)nc2o1,31,≥ 80,10,> 16,> 16,> 50,11,> 16,> 50,> 16,> 200,> 16,–
CCCCCC#Cc1cc2cn(COCCO)c(=O)nc2o1,> 20,≥ 100,58,> 50,> 200,> 50,> 50,> 200,> 50,> 200,> 50,> 200,–
CCCCCCCCCCc1cc2cn(COCCO)c(=O)nc2o1,> 400,400,> 80,> 80,> 16,> 250,> 80,> 16,> 250,> 16,> 200,> 16,–
CCCCCCCCCc1cc2cn(COCCO)c(=O)nc2o1,> 400,≥ 16,> 400,10,> 200,> 250,41,> 200,> 250,> 200,≥ 100,> 200,–
OCCOCn1cc2ccnc-2nc1O,> 400,> 400,> 400,> 400,> 400,> 250,> 400,> 400,> 250,> 400,> 200,> 400,–
CCCCCc1cc2cn(COCCO)c(O)nc-2n1,> 400,> 400,> 400,> 400,> 400,> 250,> 400,> 400,> 250,> 400,> 200,> 400,–
CCCCC#Cc1cc2cn(COCCO)c(=O)nc2o1,> 100,> 100,> 100,> 50,> 200,> 50,> 50,> 200,> 50,> 200,> 50,> 200,–
CCCCCc1cc2cn(COCCO)c(=O)nc2o1,> 400,> 400,> 400,> 400,> 400,> 50,> 400,> 400,> 250,> 400,> 200,> 400,–
O=c1nc2occc2cn1COCCO,> 400,> 400,> 400,> 400,> 400,> 250,> 100,> 400,> 250,> 400,> 200,> 400,–
CCCCCCCCC#Cc1cc2cn(COCCO)c(=O)nc2o1,> 4,≥ 20,5.2,8.5,> 40,> 10,> 5,> 40,> 10,> 40,42,> 40,–
CCCCCCCCCC#Cc1cc2cn(COCCO)c(=O)nc2o1,> 4,≥ 20,5.2,7.1,> 40,> 10,2.6,> 40,> 10,> 40,> 50,> 40,–
CCCCc1cc2cn(COCCO)c(=O)nc2o1,> 400,> 400,> 400,> 400,> 400,> 250,≥ 100,> 400,> 250,> 400,> 200,> 400,–
CCCCCCc1cc2cn(COCCO)c(O)nc-2n1,400,> 400,253,151,> 80,> 50,206,> 80,> 50,> 80,> 200,> 80,–
CCCCCCCCCc1cc2cn(COCCO)c(O)nc-2n1,> 16,> 80,> 16,> 16,> 80,> 50,> 16,> 80,> 50,> 80,–,> 80,–
CCCCCCCCCCCc1cc2cn(COCCO)c(=O)nc2o1,> 16,80,> 16,> 16,> 40,> 250,> 16,> 40,> 250,> 40,132,> 40,–
C#Cc1cn(COCCO)c(=O)[nH]c1=O,> 400,> 400,> 400,> 400,> 400,> 250,> 400,> 400,> 250,> 400,–,> 400,> 200
CCCCCCCCCCc1cc2cn(COCCO)c(O)nc-2n1,5.1,80,1.8,5.8,> 16,> 10,6.4,> 16,> 10,> 16,32,> 16,–
CCCCCCCc1cc2cn(COCCO)c(=O)nc2o1,> 80,400,> 80,> 80,> 200,> 50,> 80,> 200,> 50,> 200,140,> 200,–
CCCCCCCCc1cc2cn(COCCO)c(O)nc-2n1,> 16,80,> 16,> 16,> 80,> 50,> 16,> 80,> 50,> 80,65,> 80,–
CCCCCCCc1cc2cn(COCCO)c(O)nc-2n1,> 400,≥ 400,400,156,> 200,> 250,149,> 200,> 250,> 200,119,> 200,–
CCCCCCC#Cc1cc2cn(COCCO)c(=O)nc2o1,40,> 200,> 20,100,> 200,> 50,100,> 200,–,> 200,> 50,> 200,–
CCCCc1cc2cn(COCCO)c(O)nc-2n1,> 400,> 400,> 400,> 400,> 400,> 250,> 400,> 400,> 250,> 400,> 200,> 400,–
CCCCCCCC#Cc1cc2cn(COCCO)c(=O)nc2o1,> 20,200,> 20,> 20,> 40,> 10,> 20,> 40,> 10,> 40,> 50,> 40,–
CCCCCCc1cc2cn(COCCO)c(=O)nc2o1,> 80,≥ 400,> 80,151,> 16,> 50,173,> 16,> 50,> 16,> 200,> 16,–
O=c1[nH]c(=O)n([C@H]2C[C@H](O)[C@@H](CO)O2)cc1/C=C/Br [BRIVUDINE],> 100,> 400,> 100,> 108,> 500,> 50,0.03,300,> 50,0.16,≥ 400,60,–
